SIRT5 block: sirtuin-5 (human) deacylase inhibition; Q9NXA8; Purified SirT5, succinyl-peptide AMC, trypsin-coupled fluorescence; inhibition, % at 15 µM; hit rate 1.1% among 330,000; AID 652115; in the data active = inhibition above about 15%
Target sequence (Q9NXA8 whole entry, looked up): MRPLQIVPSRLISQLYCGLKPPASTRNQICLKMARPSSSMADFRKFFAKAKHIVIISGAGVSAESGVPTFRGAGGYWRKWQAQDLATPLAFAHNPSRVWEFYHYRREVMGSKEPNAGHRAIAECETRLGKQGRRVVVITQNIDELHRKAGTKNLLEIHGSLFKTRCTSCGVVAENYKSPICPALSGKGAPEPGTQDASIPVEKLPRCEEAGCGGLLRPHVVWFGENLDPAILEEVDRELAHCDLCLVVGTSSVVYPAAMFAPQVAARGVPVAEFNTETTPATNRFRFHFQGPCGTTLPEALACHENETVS
FN deposit inh: fibronectin deposition inhibition; AH1F fibroblasts, Alexa488-fibronectin deposition fluorescence, overnight; inhibition, % at 12.6 µM; hit rate 0.086% among 350,000; AID 743247;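 active = mean inhibition across replicates of 30% or more, regardless of how many single replicates reach that level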
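material = AH1F fibroblast monolayer depositing Alexa488-labelled fibronectin into matrix | amount = 10000 AH1F cells/well | buffer or medium = DMEM plus 2% serum, read in PBS | incubation = 1 h cell adhesion before compound, then overnight fibronectin incubation | detection = fluorescence at 485 nm excitation, 525 nm emission | evaluation = percent inhibition as loss of matrix-bound fibronectin fluorescence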
Xi reactivation: reactivates the inactive X chromosome in mouse fibroblasts; XiGFP mouse fibroblasts, % GFP-positive cells imaging, 3 d; cells co-treated with 5-aza-dC sensitizer; scaled so ellipticine positive control = 100%; activation, % at 7.58 µM; hit rate 0.055% among 360,000;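 active = mean normalized replicate activation at least 10% and every replicate at or above 10%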
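Material: SV40-immortalized XiGFP fibroblast cells, line 68-5-11 | Buffer or medium: DMEM containing 5-aza-dC | Dosing: One concentration, pinned | Times: 3 d treatment, 15 min room-temperature fixation | Controls: Ellipticine 6 µM positive control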
ARNT TACC3 PPI: disruptors of human ARNT/TACC3 interaction | Q9Y6A5 | AlphaScreen His-ARNT PAS-B/GST-TACC3 binding, luminescence; TACC3 fragment carries E629A point mutation | inhibition, % at 9.99 µM | hit rate 0.66% among 390,000;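 active = mean inhibition of replicates at least 50% and at least half of replicates each reaching 50%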
DENV2 CPE rescue: inhibitors of DENV2 cytopathic effect; DENV2-infected cells, cytopathic effect rescue, plate reader; CPE inhibition, % at 9.99 µM; hit rate 1.7% among 350,000; AID 651640; in the data active = CPE inhibition above about 20%, passing the limit was not always enough; tested in BHK-21 cells
FGF22 binding: FGF22 (human) thermal shift binding. recombinant FGF22 thermal shift, SYPRO orange fluorescence; percent of sucrose octasulfate shift, DMSO zero. activity (Tm shift, normalised), % at 9.99 µM. hit rate 1.5% among 340,000;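 active = mean Tm shift, scaled 0 neutral to 100 positive control, at about 1.3% or above, every replicate too, limit read from the data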
Target sequence (Q9HCT0 whole entry, looked up): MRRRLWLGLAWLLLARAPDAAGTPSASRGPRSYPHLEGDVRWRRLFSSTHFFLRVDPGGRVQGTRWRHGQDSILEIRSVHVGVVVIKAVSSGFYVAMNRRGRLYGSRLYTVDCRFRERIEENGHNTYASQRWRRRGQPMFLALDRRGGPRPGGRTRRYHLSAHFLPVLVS
Of the large screens only hits and unclear results are named; the others gave an inactive call; ! = not active in a repeat. This is a sample that favours compounds with a hit; in the whole collection about 3.8% have one here.

Cc1ccc(OCC(=O)Nc2ccccc2F)cc1	none
C[C@H](CO)N1C[C@H](C)[C@H](CN(C)C(=O)Nc2ccc(F)cc2)Oc2ccc(NC(=O)CCC(F)(F)F)cc2CC1=O	DENV2 CPE rescue 25 (no result: FN deposit inh)
COc1ccc(OC)c(C2Nc3ccccc3NC3=C2C(=O)CC(C)(C)C3)c1 (centres undefined)	SIRT5 block 19.6
C[C@H]1CN([C@@H](C)CO)C(=O)Cc2cc(NC(=O)C3CC3)ccc2O[C@H]1CN(C)S(=O)(=O)c1cccs1	none (no result: FN deposit inh, ARNT TACC3 PPI)
CCC(=O)Nc1ccc(C(=O)OCc2ccccc2)cc1	none (no result: DENV2 CPE rescue)
COc1ccc(N2CC(C(=O)N/N=C/c3c[nH]c4ccccc34)CC2=O)cc1 (centres undefined)	FGF22 binding 44 (no result: ARNT TACC3 PPI)
CCOC(=O)CNC(=O)C12CC3CC(CC(C3)C1)C2	SIRT5 block 15.8
Cc1ccc(S(=O)(=O)N(C)C[C@@H]2OCCCC[C@H](C)Oc3ccc(NS(=O)(=O)c4ccc(Cl)cc4)cc3C(=O)N([C@@H](C)CO)C[C@H]2C)cc1	SIRT5 block 22.3
C[C@H](CO)N1C[C@H](C)[C@H](CN(C)CC2CCOCC2)Oc2cc(C#CC3CC3)ccc2S1(=O)=O	DENV2 CPE rescue 22
O=S(=O)(NC1=NCCC1)c1cccc(NS(=O)(=O)c2ccc(F)c(Cl)c2)c1	none (no result: ARNT TACC3 PPI)
O=C(CCCCN1CCCCC1)c1ccccc1	none
COc1cccc(-c2ccc3c(c2)[C@H]2[C@H](CCN2S(=O)(=O)c2ccccc2C)[C@@H](CO)N3)c1	none
O=C(CCN1CCCCC1)NCC[C@H]1CC[C@@H](NS(=O)(=O)c2cccc(F)c2)[C@H](CO)O1	none
CC[C@H](C)C(C(=O)N1CCN(C(=O)OC(C)(C)C)CC1)n1cc(C(CC(C)C)NC(=O)OC(C)(C)C)nn1 (some centres undefined)	DENV2 CPE rescue 31.9 (no result: SIRT5 block)
COc1ccc([C@H]2N[C@]3(CCCN(Cc4ccc(C)cc4)C3=O)[C@H]3C(=O)N(C)C(=O)[C@@H]23)cc1	SIRT5 block 39 (no result: ARNT TACC3 PPI)
C[C@@H]1CN([C@@H](C)CO)C(=O)Cc2cc(NC(=O)Nc3ccccc3)ccc2O[C@@H]1CN(C)S(=O)(=O)c1cn(C)cn1	none (no result: FN deposit inh)
CC(C)NC(=O)Nc1ccc2c(c1)CC(=O)N([C@@H](C)CO)C[C@@H](C)[C@@H](CN(C)Cc1ccc(-c3ccccc3)cc1)O2	none (no result: FN deposit inh)
O=C(Nc1ccccc1)N1CCCCN2[C@H](C1)[C@@H](c1ccc(-c3ccccc3)cc1)[C@@H]2CO	none (no result: FN deposit inh)
Cc1ccc(S(=O)(=O)NCC[C@@H]2CC[C@H](NC(=O)CCN3CCCCC3)[C@H](CO)O2)cc1	DENV2 CPE rescue 73
CC(CCCC(C)(C)O)NC(=O)c1ccc(OC2CCN(C(=O)C3CC3)CC2)cc1 (centres undefined)	FGF22 binding 43
Clc1nc(-c2ccccn2)nc2scc(-c3ccccc3)c12	ARNT TACC3 PPI 60.0 (no result: SIRT5 block, FN deposit inh, DENV2 CPE rescue, FGF22 binding)
CO[C@@H]1CN(C)C(=O)c2ccc(NC(=O)Nc3ccccc3)cc2OC[C@H](C)N(C(=O)Nc2c(C)noc2C)C[C@@H]1C	none
COc1ccc([N+](=O)[O-])cc1NS(=O)(=O)c1ccc(C(=O)N2CCCC2)cc1	FN deposit inh 34.3
COc1ccc(CN2CCC[C@]3(N[C@H](c4ccc(OC)cc4)[C@@H]4C(=O)N(C)C(=O)[C@@H]43)C2=O)cc1	DENV2 CPE rescue 27 (no result: ARNT TACC3 PPI)
CCCCCCN1CCN(C2CN(Cc3ccc(F)cc3)S(=O)(=O)C2)CC1 (centres undefined)	DENV2 CPE rescue 31 (no result: Xi reactivation, ARNT TACC3 PPI)
CC(C)CC#Cc1ccc([C@@H]2[C@H]3CN(C(=O)Nc4cc(F)ccc4F)CC(=O)N3[C@H]2CO)cc1	SIRT5 block 17 (no result: ARNT TACC3 PPI)
COc1ccccc1NC(=O)N[C@@H]1CC[C@@H](CCNS(=O)(=O)c2ccc(F)cc2)O[C@H]1CO	none (no result: FN deposit inh)
CC1(c2ccccc2)NC(=O)N(CC(=O)Nc2ccc([N+](=O)[O-])cc2)C1=O (centres undefined)	FGF22 binding 43.3
COc1ccc2c3c(n(C)c2c1)[C@@H](CO)N(C(=O)C1CCCC1)CC31CN(C(=O)Nc2cccc(F)c2)C1	DENV2 CPE rescue 77 (no result: ARNT TACC3 PPI)
COc1ccc(-c2nc3scc(-c4ccc(OC)c(OC)c4)c3c(=O)o2)cc1	none (no result: SIRT5 block, FN deposit inh, Xi reactivation, DENV2 CPE rescue, FGF22 binding)
C[C@@H]1CN([C@@H](C)CO)C(=O)c2c(c3ccccc3n2C)-c2ccccc2CO[C@H]1CN(C)Cc1ccc(C(=O)O)cc1	none (no result: SIRT5 block, ARNT TACC3 PPI, DENV2 CPE rescue, FGF22 binding)
CN(C)CC#Cc1ccc([C@@H]2[C@H](CO)N3CCCCN(C(=O)Nc4cc(F)ccc4F)C[C@@H]23)cc1	none (no result: FN deposit inh)
CC(C)CC(CO)NS(=O)(=O)c1cccc(Cl)c1F (centres undefined)	none (no result: SIRT5 block)
O=C(C1=C[C@H](c2ccc3c(c2)OCO3)C[C@H](OCCCCO)O1)N1CCN(Cc2ccc3c(c2)OCO3)CC1	DENV2 CPE rescue 44
CCCn1nc(C(=O)OCC(=O)Nc2cccc(OC)c2)c2ccccc2c1=O	FGF22 binding 43
CO[C@H]1CN(C)C(=O)c2ccc(NC(=O)C3CC3)cc2OC[C@@H](C)N(C)C[C@@H]1C	none
C[C@H]1CN([C@@H](C)CO)C(=O)CCCn2nncc2CO[C@@H]1CN(C)S(=O)(=O)c1ccc2c(c1)OCCCO2	none
O=C1N(Cc2ccccc2)CC2(Br)COCOC12O (centres undefined)	ARNT TACC3 PPI 8.9 (no result: SIRT5 block)
Cc1cc(N/N=C/c2ccccc2)nc(NCc2ccccc2)n1	none (no result: FN deposit inh)
O=C(N[C@@H]1CC[C@@H](CCNS(=O)(=O)Cc2ccccc2)O[C@H]1CO)c1cnccn1	none
COCCNC(=O)C[C@H]1C[C@@H]2c3cc(NC(=O)NC4CCCCC4)ccc3O[C@@H]2[C@H](CO)O1	none
C[C@@H]1CN([C@H](C)CO)C(=O)c2cc(NC(=O)Nc3ccc4c(c3)OCO4)ccc2O[C@H]1CN(C)S(=O)(=O)c1ccc(F)cc1	none (no result: FN deposit inh)
CCCC(=O)Nc1ccc2c(c1)C(=O)N(C)C[C@H](OC)[C@@H](C)CN(Cc1ccc(F)cc1)[C@H](C)CO2	none (no result: SIRT5 block, ARNT TACC3 PPI, DENV2 CPE rescue, FGF22 binding)
CCOC(=O)[C@]12CCC=C1N(Cc1cccc3ccccc13)C(=O)[C@H](CC(=O)N1CCCC1)C2	DENV2 CPE rescue 37 (no result: ARNT TACC3 PPI)
COCCNC(=O)C[C@H]1C[C@H]2c3cc(NS(=O)(=O)c4ccccc4)ccc3O[C@H]2[C@@H](CO)O1	none (no result: FN deposit inh)
C[C@H](CO)N1C[C@H](C)[C@H](CN(C)CC2CC2)Oc2cc(C#Cc3ccc(F)cc3)ccc2S1(=O)=O	SIRT5 block 17 (no result: FGF22 binding)

Source: PubChem (Broad Institute)
